Tests used:
[1] = target: T1, 5-hydroxytryptamine receptor 1A (Rattus norvegicus, UniProt P19327); assay: In vitro binding affinity was measured on serotonergic 5-hydroxytryptamine 1A receptor by displacement of [3H]- tetralin
T1 sequence (P19327 whole entry): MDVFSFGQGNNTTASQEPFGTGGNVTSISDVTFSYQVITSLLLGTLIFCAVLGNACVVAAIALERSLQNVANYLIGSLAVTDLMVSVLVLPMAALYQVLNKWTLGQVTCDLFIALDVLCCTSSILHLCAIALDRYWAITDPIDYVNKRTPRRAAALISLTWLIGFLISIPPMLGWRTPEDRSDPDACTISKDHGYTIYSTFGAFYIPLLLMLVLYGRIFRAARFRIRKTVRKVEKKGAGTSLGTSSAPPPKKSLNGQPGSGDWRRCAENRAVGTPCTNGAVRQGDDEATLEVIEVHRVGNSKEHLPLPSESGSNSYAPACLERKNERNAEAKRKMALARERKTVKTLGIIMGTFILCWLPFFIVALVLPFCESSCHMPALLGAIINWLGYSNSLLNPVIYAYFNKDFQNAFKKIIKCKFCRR
Summary of the method: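 Rat hippocampus membranes from male Sprague-Dawley rats, homogenized in 50 mM Tris pH 7.7, preincubated 10 min at 37 °C. Final incubation buffer was 50 mM Tris, 4 mM CaCl2, 10 μM pargyline, 0.1% ascorbic acid, pH 7.4. [3H]-8-OH-DPAT at 0.3 nM final, 30 min at 25 °C, then filtration. Nonspecific binding was defined with 10 μM serotonin.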

[2] = target: Serotonin 2 (5-HT2) receptor (Rattus norvegicus, UniProt P30994+P08909+P14842); assay: In vitro binding affinity was measured on serotonergic 5-hydroxytryptamine 2 receptor by displacement of [3H]- ketanserin; assay type: protein assay
Mus musculus [3] = assay: Tested in vivo for their ability to antagonize the apomorphine induced stereotypy response in mice; assay type: functional
Summary of the method: (§1)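 Male CD-1 mice (20–25 g) were acclimated ≥30 min in wire-mesh cages. Drug in 0.5% methyl cellulose or vehicle was given po 60 min before sc apomorphine HCl 5 mg/kg in 0.0001 N HCl, N = 6/dose group. Climbing and stereotypy were scored every 5 min for 30 min, starting at 5 min. The six scores were averaged and % antagonism taken versus controls. ED50 by Litchfield–Wilcoxon.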

Mus musculus [4] = assay: In vivo the ability to antagonize the apomorphine induced climbing response in mice; assay type: functional; summary of the method: as §1
Mus musculus [5] = assay: Tested in vivo for their ability to induction of catalepsy in mice; assay type: functional
Summary of the method: (§2)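 Catalepsy induction was tested in male CD-1 mice (20–25 g). Drug was given in 0.5% methyl cellulose vehicle at 0.5–2.0 mL/100 g. ED50 by Litchfield–Wilcoxon.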

Mus musculus [6] = assay: In vivo the ability to antagonize the apomorphine induced climbing response in mice after peroral administration; assay type: functional; details: po; summary of the method: as §1
Mus musculus [7] = assay: Tested in vivo for their ability to antagonize the apomorphine induced stereotypy response in mice after peroral administration; assay type: functional; details: po; summary of the method: as §1
Mus musculus [8] = assay: Tested in vivo for their ability to induction of catalepsy in mice after peroral administration; assay type: functional; details: po; summary of the method: as §2

Compound | IC50 [1] [nM] | IC50 [2] [nM] | ED50 (Mus musculus [3]) [mg/kg] | ED50 (Mus musculus [4]; Mus musculus, read-out: ED50) [mg/kg] | ED50 (Mus musculus [5]) [mg/kg] | ED50 (Mus musculus [6]) [mg/kg] | ED50 (Mus musculus [4]) [mg/kg] | ED50 (Mus musculus [7]) [mg/kg] | ED50 (Mus musculus [8]) [mg/kg]
O=C1Cc2ccccc2C(=O)N1CCCCN1CCN(c2nsc3ccccc23)CC1 | 1.8 | 4.7 | 40.3 | 12.2 | 133 |  |  |  | 
O=c1c2ccccc2ncn1CCCCN1CCN(c2nsc3ccccc23)CC1 | 0.59 | 2.3 |  |  |  | 6.2 |  |  | 
Cc1nn(CCCCN2CCN(c3nsc4ccccc34)CC2)c(=O)c2ccccc12 | 3.4 | 0.84 |  |  |  | 30.4 |  |  | 
O=C1C2CCCCC2C=NN1CCCCN1CCN(c2nsc3ccccc23)CC1 (stereo in doubt; 52) | 0.82 | 0.76 |  |  |  |  | 16.2 |  | 
O=C1c2ccccc2CCCN1CCCCN1CCN(c2nsc3ccccc23)CC1 | 4.1 | 4.2 |  | > 25 |  |  |  |  | 
O=C(CCCN1CCC(O)(c2ccc(Cl)cc2)CC1)c1ccc(F)cc1 [HALOPERIDOL] |  |  | 0.9 |  | 3 |  |  |  | 
O=c1c2ccccc2nnn1CCCCN1CCN(c2nsc3ccccc23)CC1 | 1.7 | 2.9 |  |  |  | 19.1 |  | 57.8 | 252
O=c1c2ccccc2sn1CCCCN1CCN(c2nsc3ccccc23)CC1 | 120 | 140 |  |  |  | > 25 |  |  | 
O=c1[nH]n(CCCCN2CCN(c3nsc4ccccc34)CC2)c(=O)c2ccccc12 | 2.6 | 76 |  |  |  | > 25 |  |  | 
O=c1c2ccccc2[nH]n1CCCCN1CCN(c2nsc3ccccc23)CC1 | 350 | 150 |  |  |  | > 25 |  |  | 
O=C1c2ccccc2C(=O)N1CCCCN1CCN(c2nsc3ccccc23)CC1 | 0.19 | 7.6 |  | 6.2 |  |  |  |  | 
O=C1c2ccccc2CCN1CCCCN1CCN(c2nsc3ccccc23)CC1 | 0.64 | 1.9 |  | 16.4 |  |  |  |  | 
O=C1c2ccccc2CN1CCCCN1CCN(c2nsc3ccccc23)CC1 | 7 | 5.1 | 24.7 | 6.3 | > 360 |  |  |  | 
O=C1C2CCCCC2C=NN1CCCCN1CCN(c2nsc3ccccc23)CC1 (stereo in doubt; 53) | 0.021 | 0.38 |  | 25 |  |  |  |  | 
CCOC(=O)n1c2ccccc2c(=O)n1CCCCN1CCN(c2nsc3ccccc23)CC1 | 33 | 7.9 |  | > 25 |  |  |  |  | 
O=C1c2ccccc2S(=O)(=O)N1CCCCN1CCN(c2nsc3ccccc23)CC1 | 0.4 | 1.1 |  |  |  | 48.7 |  |  | 
O=c1c2ccccc2cnn1CCCCN1CCN(c2nsc3ccccc23)CC1 | 10 | 1.8 |  |  |  | 9.5 |  | 29.8 | 70.4
